In ChEMBL document CHEMBL1140903, “Reactions of functionalized sulfonamides: application to lowering the lipophilicity of cytosolic phospholipase A2alpha inhibitors” (J Med Chem, 2009):
Calls of active or inactive are those of the source. No cut-off for these calls is given here.

Tests used:
[1] = test system: MC9; test: Inhibition of IgE-specific antigen-induced LBT4 release in mouse MC9 cells at 0.11 uM
[2] = test system: MC9; test: Inhibition of arachidonic acid-induced PGF2-alpha release in mouse MC9 cells at 1.0 uM
[3] = biological target: T1, Cytosolic phospholipase A2 (Homo sapiens, UniProt P47712); test: Inhibition of human cytosolic PLA2alpha by GLU micelle assay
T1 sequence (P47712 whole entry): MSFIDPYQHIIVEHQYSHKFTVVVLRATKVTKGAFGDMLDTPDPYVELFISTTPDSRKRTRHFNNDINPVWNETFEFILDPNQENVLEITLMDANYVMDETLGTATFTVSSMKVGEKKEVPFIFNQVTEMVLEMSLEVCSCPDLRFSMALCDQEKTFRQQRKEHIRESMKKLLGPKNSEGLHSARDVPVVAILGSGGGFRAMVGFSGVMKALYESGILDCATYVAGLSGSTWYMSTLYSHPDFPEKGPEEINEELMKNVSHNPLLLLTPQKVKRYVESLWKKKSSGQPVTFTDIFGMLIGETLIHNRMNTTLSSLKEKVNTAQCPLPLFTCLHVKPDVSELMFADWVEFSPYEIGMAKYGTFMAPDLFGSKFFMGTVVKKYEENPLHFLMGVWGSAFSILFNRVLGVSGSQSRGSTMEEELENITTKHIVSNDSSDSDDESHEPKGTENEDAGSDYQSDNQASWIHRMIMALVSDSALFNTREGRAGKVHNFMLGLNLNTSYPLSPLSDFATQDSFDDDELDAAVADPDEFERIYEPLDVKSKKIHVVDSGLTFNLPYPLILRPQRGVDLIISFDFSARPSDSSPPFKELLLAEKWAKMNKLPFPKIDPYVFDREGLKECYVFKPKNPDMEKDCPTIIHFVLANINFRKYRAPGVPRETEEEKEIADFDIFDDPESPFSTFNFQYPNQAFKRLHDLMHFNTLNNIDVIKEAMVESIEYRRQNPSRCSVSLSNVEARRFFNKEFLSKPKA
Summary of the method: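 Purified human cPLA2α with the substrate 7-hydroxycoumarinyl-γ-linolenate (GLU), presented in micelles containing a high concentration of detergent and lipid. IC50 is taken from at least two runs, each run the mean of duplicate assays.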

[4] = test system: MC9; test: Inhibition of IgE-specific antigen-induced PGF2alpha release in mouse MC9 cells at 0.11 uM
[5] = test system: Blood; test: Inhibition of A23187-induced TBX2 release in Sprague-Dawley rat whole blood; format: functional, tissue-based
Summary of the method: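 Rat whole blood is stimulated with calcium ionophore A23187, and thromboxane B2 is the read-out (cPLA2α- and COX-1-dependent). IC50 is taken from at least two runs, each run the mean of triplicate assays.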

[6] = test system: Rattus norvegicus; test: Plasma concentration in carrageenan-induced paw edema Sprague-Dawley rat model at 15 mg/kg, iv; format: ADME, organism-based; parameters: dose 15 mg/kg, route intravenous; details: in vivo
Summary of the method: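 Plasma concentration is measured in end-bleed samples taken 3 h after iv dosing in 50/50 PEG/DMSO in the carrageenan paw edema model. Values are means from five animals.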

[7] = test system: Rattus norvegicus; test: Antiinflammatory activity against carrageenan-induced paw edema in Sprague-Dawley rat at 15 mg/kg, iv; format: functional
Summary of the method: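 Rat carrageenan paw edema after iv dosing in 50/50 PEG/DMSO, with paw swelling assessed 3 h after dosing. Groups of 10 animals; naproxen was used to define maximal % inhibition.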

[8] = test system: MC9; test: Inhibition of IgE-specific antigen-induced PGF2-alpha release in mouse MC9 cells at 0.037 uM
[9] = test system: MC9; test: Inhibition of IgE-specific antigen-induced LBT4 release in mouse MC9 cells at 0.037 uM
[10] = test system: MC9; test: Inhibition of IgE-specific antigen-induced PGF2alpha release in mouse MC9 cells at […]
[11] = test system: Blood; test: Inhibition of A23187-induced TBX2 release in human whole blood; format: functional, tissue-based
Summary of the method: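 Human whole blood is stimulated with calcium ionophore A23187 at a higher concentration than in the rat whole blood assay. Thromboxane production is the read-out.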

[12] = test system: MC9; test: Inhibition of IgE-specific antigen-induced LBT4 release in mouse MC9 cells at 0.333 uM
[13] = test system: MC9; test: Inhibition of IgE-specific antigen-induced LBT4 release in mouse MC9 cells at […]
[14] = test system: MC9; test: as above; remark: listed apart in the source
[15] = test system: MC9; test: Inhibition of IgE-specific antigen-induced PGF2-alpha release in mouse MC9 cells
[16] = test system: MC9; test: Inhibition of arachidonic acid-induced PGF2-alpha release in mouse MC9 cells
[17] = test system: Rattus norvegicus; test: Plasma concentration in carrageenan-induced paw edema Sprague-Dawley rat model at 15 mg/kg, iv; details: in vivo
[18] = test system: MC9; test: cells; details: Mus musculus, MC9, read-out: INH
[19] = test system: MC9; test: Inhibition of IgE-specific antigen-induced PGF2alpha release in rat MC9 cells at 0.20 uM; details: Mus musculus, MC9, read-out: INH
[20] = test system: Rattus norvegicus; test: Antiinflammatory activity against carrageenan-induced paw edema in Sprague-Dawley rat at 10 mg/kg, iv; details: read-out: INH
[21] = test system: MC9; test: Inhibition of arachidonic acid-induced PGF2-alpha release in rat MC9 cells at 0.0005 uM; format: functional; details: Mus musculus
[22] = test system: MC9; test: Inhibition of arachidonic acid-induced PGF2alpha release in mouse MC9 cells at 0.30 uM
[23] = test system: MC9; test: Inhibition of IgE-specific antigen-induced PGF2-alpha release in rat MC9 cells at 0.0005 uM; format: functional; details: Mus musculus
[24] = test system: MC9; test: Inhibition of IgE-specific antigen-induced PGF2-alpha release in mouse MC9 cells at 0.40 uM
[25] = test system: MC9; test: Inhibition of arachidonic acid-induced PGF2-alpha release in mouse MC9 cells at 0.5 uM
[26] = test system: MC9; test: Inhibition of IgE-specific antigen-induced PGF2alpha release in mouse MC9 cells at 0.5 uM
[27] = test system: MC9; test: Inhibition of IgE-specific antigen-induced LBT4 release in mouse MC9 cells at 0.5 uM

| Compound | inhibition at 1 µM [2] [%] | IC50 [3] [nM] | IC50 [5] [nM] | other results |
| --- | --- | --- | --- | --- |
| O=C(O)c1ccc(OCCc2c(CCNS(=O)(=O)C[S+]([O-])c3ccc(Cl)c(Cl)c3)n(C(c3ccccc3)c3ccccc3)c3ccc(Cl)cc23)cc1 (stereo not given) | 1.4 | 180 | 560 | inhibition at 0.11 µM [1]: 55%; inhibition at 0.11 µM [4]: 45% |
| CC1CCC(C)N1CCS(=O)(=O)NCCc1c(CCOc2ccc(C(=O)O)cc2)c2cc(Cl)ccc2n1C(c1ccccc1)c1ccccc1 (stereo not given) | -2 | 130 | 74 | inhibition at 0.11 µM [1]: 80%; concentration [6]: 232 nM; inhibition at 0.11 µM [4]: 69%; inhibition in vivo at 15 mg/kg [7]: 37% |
| CN(C)CC1CCCCN1CCS(=O)(=O)NCCc1c(CCOc2ccc(C(=O)O)cc2)c2cc(Cl)ccc2n1C(c1ccccc1)c1ccccc1 (stereo not given) | 13 | 270 | 150 | inhibition at 0.11 µM [1]: 62%; inhibition at 0.11 µM [4]: 56% |
| O=C(O)c1ccc(OCCc2c(CCNS(=O)(=O)CSc3ccc(Cl)c(Cl)c3)n(C(c3ccccc3)c3ccccc3)c3ccc(Cl)cc23)cc1 | 33 | 240 | 140 | inhibition at 0.037 µM [8]: 48%; inhibition at 0.037 µM [9]: 64% |
| CC1CCCCN1CCS(=O)(=O)NCCc1c(CCOc2ccc(C(=O)O)cc2)c2cc(Cl)ccc2n1C(c1ccccc1)c1ccccc1 (stereo not given) | 14 | 120 | 57 | inhibition at 0.037 µM [8]: 45%; inhibition at 0.037 µM [9]: 62% |
| O=C(O)c1ccc(OCCc2c(CCNS(=O)(=O)CSc3ccc(F)cc3F)n(C(c3ccccc3)c3ccccc3)c3ccc(Cl)cc23)cc1 | 47 | 140 | 30 | inhibition at 0.037 µM [8]: 77%; inhibition at 0.037 µM [9]: 94% |
| O=C(O)c1ccc(OCCc2c(CCNS(=O)(=O)CCn3ncnn3)n(C(c3ccccc3)c3ccccc3)c3ccc(Cl)cc23)cc1 | 4 | 380 | 450 | inhibition at 0.33 µM at […] [10]: 71%; IC50 [11]: 2000 nM; inhibition at 0.333 µM [12]: 80% |
| NC(=O)C1CCCN1CCS(=O)(=O)NCCc1c(CCOc2ccc(C(=O)O)cc2)c2cc(Cl)ccc2n1C(c1ccccc1)c1ccccc1 (single isomer, unassigned) | 8 | 350 | 3200 | inhibition at 0.33 µM at […] [10]: 41%; inhibition at 0.33 µM at […] [13]: 41% |
| O=C(O)c1ccc(CCCc2c(CCNS(=O)(=O)CCN3CCOCC3)n(C(c3ccccc3)c3ccccc3)c3ccc(Cl)cc23)cc1 | 9 | 200 | 140 | inhibition at 0.11 µM [1]: 69%; concentration [6]: 163 nM; inhibition at 0.11 µM [4]: 71%; inhibition in vivo at 15 mg/kg [7]: 23.5% |
| CC(c1cc2ccccc2s1)N(O)C(N)=O (stereo not given) [ZILEUTON] | – | – | – | inhibition at 0.55 µM at […] [14]: 50%; Activity [15]: inactive; Activity [16]: inactive |
| O=C(O)c1ccc(OCCc2c(CCNS(=O)(=O)CCN3CCSCC3)n(C(c3ccccc3)c3ccccc3)c3ccc(Cl)cc23)cc1 | 6 | – | 180 | inhibition at 0.11 µM [1]: 76%; concentration [6]: 270 nM; inhibition at 0.11 µM [4]: 66%; inhibition in vivo at 15 mg/kg [7]: 27.9% |
| O=C(O)c1ccc(CCCc2c(CCNS(=O)(=O)Cc3ccc(Cl)c(Cl)c3)n(C(c3ccccc3)c3ccccc3)c3ccc(Cl)cc23)cc1 [EFIPLADIB] | – | 40 | 70 | concentration [17]: 5300 nM; inhibition in vivo at 15 mg/kg [7]: 51% |
| CC(=O)N1C(C)CN(CCS(=O)(=O)NCCc2c(CCOc3ccc(C(=O)O)cc3)c3cc(Cl)ccc3n2C(c2ccccc2)c2ccccc2)CC1C (stereo not given) | – | 270 | 1200 | – |
| CN1CCN(Cc2ccccc2CS(=O)(=O)NCCc2c(CCCc3ccc(C(=O)O)cc3)c3cc(Cl)ccc3n2C(c2ccccc2)c2ccccc2)CC1 | – | 20 | 80 | – |
| Cc1cc(C)n(CCS(=O)(=O)NCCc2c(CCOc3ccc(C(=O)O)cc3)c3cc(Cl)ccc3n2C(c2ccccc2)c2ccccc2)n1 | 5 | 450 | 160 | inhibition at 0.11 µM [1]: 89%; inhibition at 0.11 µM [4]: 83% |
| COc1ccc2cc([C@H](C)C(=O)O)ccc2c1 [NAPROXEN] | – | – | – | inhibition at […] [18]: 50%; inhibition at 0.2 µM [19]: 50%; inhibition in vivo at 10 mg/kg [20]: 50% |
| Cc1ccccc1SCS(=O)(=O)NCCc1c(CCOc2ccc(C(=O)O)cc2)c2cc(Cl)ccc2n1C(c1ccccc1)c1ccccc1 | – | 150 | 80 | – |
| Cc1ccc(-c2cc(C(F)(F)F)nn2-c2ccc(S(N)(=O)=O)cc2)cc1 [CELECOXIB] | – | – | – | inhibition at 0.0005 µM [21]: 79%; inhibition at 0.3 µM [22]: 50%; inhibition at 0.0005 µM [23]: 79%; inhibition at 0.4 µM [24]: 50% |
| O=C(O)c1ccc(OCCc2c(CCNS(=O)(=O)CCN3CCOCC3)n(C(c3ccccc3)c3ccccc3)c3ccc(Cl)cc23)cc1 | – | 390 | 530 | – |
| O=C(O)c1ccc(OCCc2c(CCNS(=O)(=O)CSc3ccccc3)n(C(c3ccccc3)c3ccccc3)c3ccc(Cl)cc23)cc1 | – | 190 | 75 | – |
| CS(=O)(=O)CS(=O)(=O)NCCc1c(CCOc2ccc(C(=O)O)cc2)c2cc(Cl)ccc2n1C(c1ccccc1)c1ccccc1 | – | 150 | 480 | inhibition at 0.5 µM [25]: -47%; inhibition at 0.5 µM [26]: 100%; inhibition at 0.5 µM [27]: 100% |
